The text below walks through data of ChEMBL document CHEMBL3797200, “Mohangic Acids A-E, p-Aminoacetophenonic Acids from a Marine-Mudflat-Derived Streptomyces sp” (J Nat Prod, 2016).

Series [1] in a line: Cytotoxicity against human SKHEP1 cells after 72 hrs by SRB assay. The class given is functional, cell-based. Conditions: SK-HEP1, 72 h. (Sulforhodamine B stains cellular protein and so reports cell mass.)
For a further series, the system named is K562. Briefly: Cytotoxicity against human K562 cells after 72 hrs by SRB assay. The class given is functional, cell-based. Conditions: K562, 72 h.
The test system of a further series is Candida albicans. Briefly: Antifungal activity against Candida albicans. Format: functional.
Series [2] is described as follows: Cytotoxicity against human HCT116 cells after 72 hrs by SRB assay. Format: functional, cell-based. Conditions: HCT-116, 72 h.
The subject of the next series is Salmonella enterica. In words: Antibacterial activity against Salmonella enterica. Format: functional.
The test system of the next series is Bacillus subtilis. Briefly: Antibacterial activity against Bacillus subtilis. The class given is functional.
Series [3] can be described thus: Cytotoxicity against human SNU638 cells after 72 hrs by SRB assay. Conditions: SNU-638, 72 h. The class given is functional, cell-based.
For the next series, the system named is Staphylococcus aureus. Briefly: Antibacterial activity against Staphylococcus aureus. Format: functional.
A further series relates to Proteus hauseri. Briefly: Antibacterial activity against Proteus hauseri. Format: functional.
Another series concerns Kocuria rhizophila. In words: Antibacterial activity against Kocuria rhizophila. The class given is functional.
For the next series, the system named is Escherichia coli. Briefly: Antibacterial activity against Escherichia coli. The class given is functional.
A further series has as its system A549. In words: Cytotoxicity against human A549 cells after 72 hrs by SRB assay. Conditions: A549, 72 h. The class given is functional, cell-based.
For series [4], the species on record is Mus musculus. In words: Induction of Quinone reductase activity in mouse Hepa1c1c7 cells at 20 uM after 24 hrs by MTT assay relative to control. The class given is cell-based. The essentials:
(§1)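 Hepa-1c1c7 murine hepatoma cells plated at 20 000 cells/mL, grown 24 h (37 °C, 5% CO2), then compound-treated 24 h; vehicle 0.1% DMSO, β-naphthoflavone 2 μM positive control. Lysis in Tris/NaCl/MgCl2/0.5% NP-40, then FAD, G6P/G6PDH, NADP, MTT, menadione mix, 10 min; MTT reduction at 610 nm, crystal violet protein on parallel plates; SA = (MTTabs/CVabs)×3345, nmol/min/mg; mean ± SD of four determinations.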
A general note: Tetrazolium dyes change colour on reduction, which living cells bring about.

The next series concerns MDA-MB-231. In words: Cytotoxicity against human MDA-MB-231 cells after 72 hrs by SRB assay. The class given is functional, cell-based. Conditions: MDA-MB-231, 72 h.
For another series, the system named is Aspergillus fumigatus. In words: Antifungal activity against Aspergillus fumigatus. The class given is functional.
A short description of series [5]: Cytotoxicity against mouse Hepa1c1c7 cells. The class given is cell-based.
Series [6] is filed under the species Mus musculus. Briefly: Induction of Quinone reductase activity in mouse Hepa1c1c7 cells at 10 uM after 24 hrs by MTT assay relative to control. Format: cell-based. The essentials: as §1
The species entered for series [7] is Mus musculus. Briefly: Induction of Quinone reductase activity in mouse Hepa1c1c7 cells at 2 uM after 24 hrs by MTT assay relative to control. Format: cell-based. The essentials:
as §1

For series [8], the species on record is Mus musculus. Briefly: Induction of Quinone reductase activity in mouse Hepa1c1c7 cells after 24 hrs by MTT assay. Format: cell-based. A digest of the protocol: as §1
The species named for series [9] is Mus musculus. Briefly: Induction of Quinone reductase activity in mouse Hepa1c1c7 cells at 5 uM after 24 hrs by MTT assay relative to control. Format: cell-based. A digest of the protocol:
as §1

The species entered for series [10] is Mus musculus. Briefly: Induction of Quinone reductase activity in mouse Hepa1c1c7 cells at 30 uM after 24 hrs by MTT assay relative to control. The class given is cell-based. The essentials: as §1

Calls of active or inactive are those of the source.

Turning to `CC(=O)Nc1ccc([C@H](O)C[C@@H](O)[C@H](C)C[C@@H](C)[C@H](O)[C@H](C)/C=C/C=C/C=C/[C@H](O)CC(=O)O)cc1`, the IC50 (in [1]; in the series on K562; in [2]; in series [3]; in the series with A549; in the series on MDA-MB-231) was over 10 µM in each case. In addition, the MIC against Candida albicans, with Salmonella enterica, in the series with Bacillus subtilis, in the series with Staphylococcus aureus, against Proteus hauseri and in the series with Kocuria rhizophila was over 128 µM throughout. Also, the MIC against Escherichia coli and against Aspergillus fumigatus was over 128 µM throughout. Besides, the outcome in the series listed under Mus musculus [4] was inactive.
Turning to `C[C@H](/C=C/C=C/C=C/[C@H](O)CC(=O)O)[C@@H](O)[C@H](C)C[C@@H](C)[C@H](O)CC(=O)c1ccc(N)cc1`, the IC50 (in [1]; in the series with K562; in series [2]; in series [3]; in the series on A549; with MDA-MB-231) was over 10 µM in each case. The minimal inhibitory concentration (MIC) in the series on Candida albicans, with Salmonella enterica, in the series on Bacillus subtilis, with Staphylococcus aureus, in the series with Proteus hauseri and with Kocuria rhizophila was over 128 µM in each case. The minimum inhibitory concentration (MIC) with Escherichia coli and with Aspergillus fumigatus was over 128 µM in each case. The result in the series listed under Mus musculus [4] was inactive.
For the compound `C[C@H](/C=C/C=C/C=C/[C@H](O)CC(=O)O)[C@@H](O)[C@H](C)C[C@@H](C)[C@H](O)CC(=O)c1ccc(N[C@@H]2O[C@H](CO)[C@@H](O)[C@H](O)[C@H]2O)cc1`, the IC50 (in [1]; in the series on K562; in series [2]; in series [3]; with A549; in the series on MDA-MB-231) was over 10 µM each time. Besides, the Activity result is “Non-toxic” in [5] and “Dose-dependent effect” in the series filed under Mus musculus [8]. The MIC against Candida albicans, in the series with Salmonella enterica, against Bacillus subtilis, against Staphylococcus aureus, against Proteus hauseri and in the series with Kocuria rhizophila was over 128 µM throughout. Also, the MIC in the series with Escherichia coli and in the series on Aspergillus fumigatus was over 128 µM in each case. Moreover, the fold change (FC) in the series filed under Mus musculus [6] is 1.8; in the series filed under Mus musculus [7], 1.3; in the series listed under Mus musculus [9], 1.5; in the series listed under Mus musculus [10], 2.2; in the series listed under Mus musculus [4], 2.1.
Consider `CC(=O)Nc1ccc(C(=O)C[C@@H](O)[C@H](C)C[C@@H](C)[C@H](O)[C@H](C)/C=C/C=C/C=C/[C@H](O)CC(=O)O)cc1`, for which the IC50 (in series [1]; in the series with K562; in [2]; in series [3]; with A549; with MDA-MB-231) was over 10 µM throughout. Moreover, the MIC in the series with Candida albicans, in the series with Salmonella enterica, against Bacillus subtilis, in the series on Staphylococcus aureus, against Proteus hauseri and against Kocuria rhizophila was over 128 µM throughout. Further, the MIC with Escherichia coli and against Aspergillus fumigatus was over 128 µM throughout. For the same compound, the result in the series filed under Mus musculus [4] was inactive.
In the case of `CNc1ccc(C(=O)C[C@@H](O)[C@H](C)C[C@@H](C)[C@H](O)[C@H](C)/C=C/C=C/C=C/[C@H](O)CC(=O)O)cc1`, the IC50 (in series [1]; with K562; in series [2]; in [3]; in the series on A549; in the series on MDA-MB-231) was over 10 µM in each case. Also, the minimal inhibitory concentration (MIC) against Candida albicans, with Salmonella enterica, against Bacillus subtilis, with Staphylococcus aureus, with Proteus hauseri and in the series on Kocuria rhizophila was over 128 µM in each case. Further, the MIC with Escherichia coli and against Aspergillus fumigatus was over 128 µM each time. In the series listed under Mus musculus [4], the result was inactive.

The term IC50 denotes the concentration that inhibits the measured activity by half. A high value points to weaker potency in that assay. As a reminder, the MIC is the smallest concentration in the dilution series that meets the test's criterion for growth inhibition.
